Experimental data: ChEMBL document CHEMBL2176919, “Design, synthesis, and biological evaluation of 17-cyclopropylmethyl-3,14β-dihydroxy-4,5α-epoxy-6β-[(4'-pyridyl)carboxamido]morphinan derivatives as peripheral selective μ opioid receptor Agents” (J Med Chem, 2012)
The source made the active and inactive calls.

Experiments:
Caco-2 = experiment: Apparent permeability of the compound across human Caco2 cells; assay type: ADME, cell-based
In short: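 Caco-2 cells (passages 45–47) grown 22 days on 0.4 μm Transwell filters seeded at 80 000 cells/cm2, in DMEM with 10% FBS, antibiotics and nonessential amino acids. Drug in HEPES-buffered (10 mM) HBSS was added apically or basolaterally, and the receiver side was sampled up to 2 h. Samples were quantified by HPLC-UV. Papp = J/(A·Ci).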

Mu-type opioid receptor [1] = molecular target: T1, Mu-type opioid receptor (Homo sapiens, UniProt P35372); experiment: Agonist activity at mu opioid receptor expressed in CHO cells assessed as stimulation of [35S]-GTP-gammaS binding relative to DAMGO; assay type: cell-based
T1 sequence (P35372 whole entry): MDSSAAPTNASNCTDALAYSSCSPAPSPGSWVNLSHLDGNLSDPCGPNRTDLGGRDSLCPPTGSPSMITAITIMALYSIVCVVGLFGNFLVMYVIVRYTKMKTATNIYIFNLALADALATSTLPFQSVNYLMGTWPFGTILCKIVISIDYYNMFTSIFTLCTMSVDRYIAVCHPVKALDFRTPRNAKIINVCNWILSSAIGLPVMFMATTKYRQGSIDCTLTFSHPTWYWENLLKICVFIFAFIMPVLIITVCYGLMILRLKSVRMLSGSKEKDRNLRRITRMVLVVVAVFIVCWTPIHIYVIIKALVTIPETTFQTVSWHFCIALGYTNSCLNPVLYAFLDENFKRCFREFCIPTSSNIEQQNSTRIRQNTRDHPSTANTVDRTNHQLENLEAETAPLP

[2] = molecular target: T2, Kappa-type opioid receptor (Homo sapiens, UniProt P41145); experiment: Agonist activity at kappa opioid receptor expressed in CHO cells assessed as stimulation of [35S]-GTP-gammaS binding; assay type: functional, cell-based
T2 sequence (P41145 whole entry): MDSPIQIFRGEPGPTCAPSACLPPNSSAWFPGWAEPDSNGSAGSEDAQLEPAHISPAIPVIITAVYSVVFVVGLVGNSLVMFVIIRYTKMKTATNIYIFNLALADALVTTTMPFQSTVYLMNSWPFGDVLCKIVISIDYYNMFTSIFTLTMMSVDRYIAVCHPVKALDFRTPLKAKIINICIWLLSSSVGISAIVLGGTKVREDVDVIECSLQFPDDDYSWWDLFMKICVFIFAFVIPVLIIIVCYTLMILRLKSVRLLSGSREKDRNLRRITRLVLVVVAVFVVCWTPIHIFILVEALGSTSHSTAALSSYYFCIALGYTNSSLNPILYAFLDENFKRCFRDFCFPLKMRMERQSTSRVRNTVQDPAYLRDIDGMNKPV
In short: (§1)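 GTP[γS] functional assay in membranes of CHO cells expressing the cloned opioid receptor. Membrane protein 10 μg incubated at 30 °C with varying drug concentrations and 0.1 nM 35S-GTP[γS]: μ with 10 μM GDP for 2 h; κ and δ with 20 μM GDP for 1.5 h. Nonspecific binding defined with 10 μM unlabeled GTP[γS].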

[3] = molecular target: T3, Delta-type opioid receptor (Homo sapiens, UniProt P41143); experiment: Agonist activity at delta opioid receptor expressed in CHO cells assessed as stimulation of [35S]-GTP-gammaS binding relative to SNC80; assay type: functional, cell-based
T3 sequence (P41143 whole entry): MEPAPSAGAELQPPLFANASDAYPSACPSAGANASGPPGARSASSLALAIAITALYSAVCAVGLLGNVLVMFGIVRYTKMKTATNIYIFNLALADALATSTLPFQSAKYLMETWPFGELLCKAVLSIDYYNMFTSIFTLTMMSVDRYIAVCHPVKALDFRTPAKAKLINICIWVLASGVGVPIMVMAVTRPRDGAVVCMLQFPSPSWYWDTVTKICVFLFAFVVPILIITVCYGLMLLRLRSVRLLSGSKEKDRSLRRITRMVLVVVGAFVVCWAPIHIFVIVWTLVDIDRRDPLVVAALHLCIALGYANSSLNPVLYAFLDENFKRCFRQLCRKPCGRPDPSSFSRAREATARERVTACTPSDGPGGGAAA

[4] = molecular target: T2, Kappa-type opioid receptor; experiment: Agonist activity at kappa opioid receptor expressed in CHO cells assessed as stimulation of [35S]-GTP-gammaS binding relative to U50,488H; assay type: functional, cell-based
Mus musculus [5] = experiment: Inhibition of morphine-induced decrease in gastrointestinal motility in morphine-pelleted Swiss-Webster mouse at 0.3 to 10 mg/kg, sc; assay type: functional, organism-based
Mus musculus [6] = experiment: Inhibition of morphine-induced decrease in gastrointestinal motility in Swiss-Webster mouse at 10 mg/kg, sc; assay type: functional, organism-based; set-up: dose 10 mg/kg
In short: (§2)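 GI transit assay in male Swiss-Webster mice, groups of four or six. Compound or saline was given sc at time zero, then morphine (2 or 10 mg/kg) sc 5 min later. A charcoal meal was gavaged 20 min after morphine. Mice were killed 30 min after the meal, and charcoal distance was expressed as a percentage of small-intestine length from pylorus to cecum. Significance was tested by one-way ANOVA with Dunnett's test.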

Mus musculus [7] = experiment: Toxicity in morphine-pelleted Swiss-Webster mouse assessed as diarrhea up to 10 mg/kg, sc; assay type: organism-based; set-up: dose 10 mg/kg, route subcutaneous; conditions: in vivo
Mus musculus [8] = experiment: Inhibition of morphine-induced antinociceptive activity in Swiss-Webster mouse assessed as thermal-stimulus induced tail flick latency up to 30 mg/kg; assay type: functional, organism-based; set-up: dose 30 mg/kg
Mus musculus [9] = experiment: Antinociceptive activity in Swiss-Webster mouse assessed as thermal-stimulus induced tail flick latency at 3 mg/kg relative to morphine; assay type: functional
In short: (§3)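 Warm-water tail flick test in male Swiss-Webster mice (25–30 g) with a 56 ± 0.1 °C bath. Only mice with a 2–4 s baseline latency were used, and a 10 s cutoff was applied. Latency was read after drug treatment. %MPE = [(test − control latency)/(10 − control latency)] × 100, computed per mouse with at least six mice per drug.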

Mus musculus [10] = experiment: Effect on gastrointestinal motility in Swiss-Webster mouse at 10 mg/kg, sc; assay type: functional, organism-based; set-up: dose 10 mg/kg
Mus musculus [11] = experiment: Inhibition of morphine-induced decrease in gastrointestinal motility in sc dosed morphine-pelleted Swiss-Webster mouse; assay type: functional
[12] = molecular target: T3, Delta-type opioid receptor; experiment: Agonist activity at delta opioid receptor expressed in CHO cells assessed as stimulation of [35S]-GTP-gammaS binding; assay type: functional, cell-based; in short: as §1
Mu-type opioid receptor [13] = molecular target: T1, Mu-type opioid receptor; conditions: CHO; 100 nM
[14] = molecular target: T2, Kappa-type opioid receptor; experiment: Displacement of [3H]DPN from kappa opioid receptor expressed in CHO cells after 1 hr; assay type: cell-based
[15] = Selectivity ratio of Ki for kappa opioid receptor to Ki for mu opioid receptor
Mu-type opioid receptor [16] = molecular target: T1, Mu-type opioid receptor; experiment: Agonist activity at mu opioid receptor expressed in CHO cells assessed as stimulation of [35S]-GTP-gammaS binding; assay type: cell-based; in short: as §1
Mu-type opioid receptor [17] = molecular target: T1, Mu-type opioid receptor; experiment: Displacement of [3H]Naloxone from mu opioid receptor expressed in CHO cells after 1 hr; assay type: cell-based
[18] = molecular target: T3, Delta-type opioid receptor; experiment: Displacement of [3H]NTI from delta opioid receptor expressed in CHO cells after 1 hr; assay type: cell-based
[19] = Selectivity ratio of Ki for delta opioid receptor to Ki for mu opioid receptor
Mus musculus [20] = experiment: Antinociceptive activity in Swiss-Webster mouse assessed as thermal-stimulus induced tail flick latency at 10 mg/kg relative to morphine; assay type: functional; in short: as §3
Mus musculus [21] = experiment: Inhibition of morphine-induced antinociceptive activity in Swiss-Webster mouse assessed as thermal-stimulus induced tail flick latency at 10 mg/kg; assay type: functional, organism-based; set-up: dose 10 mg/kg
Mus musculus [22] = experiment: Inhibition of morphine-induced decrease in gastrointestinal motility in sc dosed Swiss-Webster mouse; assay type: functional; in short: as §2
Mus musculus [23] = experiment: Antinociceptive activity in Swiss-Webster mouse assessed as thermal-stimulus induced tail flick latency at 10 mg/kg; assay type: functional
In short: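 Male Swiss-Webster mice, 25–30 g, allowed 18 h to recover from transport. Warm-water tail flick, bath at 56 ± 0.1 °C; only mice with 2–4 s baseline latency used. Latency retested after drug at the appropriate time, 10 s cutoff. Expressed as %MPE = [(test − control latency)/(10 − control latency)] × 100, calculated per mouse, at least six mice per drug.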

With `O=C(CNC(=O)c1ccncc1)N[C@@H]1CC[C@@]2(O)[C@H]3Cc4ccc(O)c5c4[C@@]2(CCN3CC2CC2)[C@H]1O5` the Papp (Caco-2) was “permeable”, the Emax (Mu-type opioid receptor [1]) was 22.6% and the EC50 [2] was 25 nM. For the same compound, the Emax [3] was 84.3%, the Emax [4] was 23.5% and the inhibition (Mus musculus [5]) was “Active”. The inhibition (Mus musculus [6]) was “inactive”, the Activity (Mus musculus [7]) was “Non-toxic” and the inhibition (Mus musculus [8]) was “inactive”. The MPE (Mus musculus [9]) was 11.2%, the Activity (Mus musculus [10]) was “Active” and the ED50 (Mus musculus [11]) was 0.08 mg/kg. For the same compound, the EC50 [12] was 19 nM.
`C[C@@H](O)[C@H](NC(=O)[C@H]1NC(=O)[C@H]([C@@H](C)O)NC(=O)[C@H](CCCNC(=N)N)NC(=O)[C@@H](Cc2c[nH]c3ccccc23)NC(=O)[C@H](Cc2ccc(O)cc2)NC(=O)[C@@H](NC(=O)[C@H](N)Cc2ccccc2)CSSC1(C)C)C(N)=O` gave an Emax (Mu-type opioid receptor [13]) of 1.99%.
In the case of `O=C(N[C@@H]1CC[C@@]2(O)[C@H]3Cc4ccc(O)c5c4[C@@]2(CCN3CC2CC2)[C@H]1O5)c1ccnnc1`, the Ki [14] is reported as 1.57 nM, the Ratio Ki [15] is reported as 0.7 and the EC50 (Mu-type opioid receptor [16]) is reported as 28.3 nM. It also gave an Emax (Mu-type opioid receptor [1]) of 27.6%, a Ki (Mu-type opioid receptor [17]) of 2.07 nM and a Ki [18] of 420 nM. It also gave a Ratio Ki [19] of 203.
For `O=C(N[C@@H]1CC[C@@]2(O)[C@H]3Cc4ccc(O)c5c4[C@@]2(CCN3CC2CC2)[C@H]1O5)c1ccnc(Br)c1`, the Ratio Ki [15] was 0.3, the Emax (Mu-type opioid receptor [1]) was 50.8% and the Ratio Ki [19] was 276.
Compound `C[N@+]1(CC2CC2)CC[C@]23c4c5ccc(O)c4O[C@H]2C(=O)CC[C@@]3(O)[C@H]1C5` has a Ratio Ki [15] of 10 and a Ratio Ki [19] of 24.
For `O=C(N[C@@H]1CC[C@@]2(O)[C@H]3Cc4ccc(O)c5c4[C@@]2(CCN3CC2CC2)[C@H]1O5)c1ccncc1Cl`, the Ratio Ki [15] was 30, the Emax (Mu-type opioid receptor [1]) was 24.9% and the Ratio Ki [19] was 746.
With `O=C(N[C@@H]1CC[C@@]2(O)[C@H]3Cc4ccc(O)c5c4[C@@]2(CCN3CC2CC2)[C@H]1O5)c1ccnc(Cl)c1` the Ratio Ki [15] was 1.5, the Emax (Mu-type opioid receptor [1]) was 58.2% and the Ratio Ki [19] was 6110.
With `COc1cc(C(=O)N[C@@H]2CC[C@@]3(O)[C@H]4Cc5ccc(O)c6c5[C@@]3(CCN4CC3CC3)[C@H]2O6)ccn1` the Ki [14] was 0.46 nM, the Ratio Ki [15] was 0.8 and the EC50 (Mu-type opioid receptor [16]) was 7.89 nM. It also gave an Emax (Mu-type opioid receptor [1]) of 25.3%, a Ki (Mu-type opioid receptor [17]) of 0.6 nM and a Ki [18] of 160 nM. For the same compound, the Ratio Ki [19] was 267.
For `Cc1cnccc1C(=O)N[C@@H]1CC[C@@]2(O)[C@H]3Cc4ccc(O)c5c4[C@@]2(CCN3CC2CC2)[C@H]1O5`, the Ratio Ki [15] was 166, the MPE (Mus musculus [20]) was 4.4% and the Papp (Caco-2) was “permeable”. For the same compound, the Emax (Mu-type opioid receptor [1]) was 30.6%, the inhibition (Mus musculus [21]) was “inactive” and the EC50 [2] was 26.4 nM. The Emax [3] was 90.2%, the Emax [4] was 31.4% and the inhibition (Mus musculus [6]) was “Active”. For the same compound, the Activity (Mus musculus [7]) was “Non-toxic”, the ED50 (Mus musculus [22]) was 7.85 mg/kg and the Activity (Mus musculus [10]) was “Active”. The Ratio Ki [19] was 470, the ED50 (Mus musculus [11]) was 0.03 mg/kg and the inhibition (Mus musculus [11]) was “Dose-dependent effect”. The EC50 [12] was 38.6 nM.
Work on `COc1cnccc1C(=O)N[C@@H]1CC[C@@]2(O)[C@H]3Cc4ccc(O)c5c4[C@@]2(CCN3CC2CC2)[C@H]1O5` yielded a Ki [14] of 4.28 nM, a Ratio Ki [15] of 10 and a Ki (Mu-type opioid receptor [17]) of 0.43 nM. It also gave a Ki [18] of 104 nM and a Ratio Ki [19] of 242.
For `CN1CCC(C(=O)N[C@@H]2CC[C@@]3(O)[C@H]4Cc5ccc(O)c6c5[C@@]3(CCN4CC3CC3)[C@H]2O6)CC1`, the Ratio Ki [15] was 7.5, the Emax (Mu-type opioid receptor [1]) was 37.2% and the Ratio Ki [19] was 2970.
`O=C(N[C@@H]1CC[C@@]2(O)[C@H]3Cc4ccc(O)c5c4[C@@]2(CCN3CC2CC2)[C@H]1O5)c1ccncc1` gave an EC50 [2] of 28.8 nM and an Emax [4] of 45.5%.
Work on `O=C(CCc1ccncc1)N[C@@H]1CC[C@@]2(O)[C@H]3Cc4ccc(O)c5c4[C@@]2(CCN3CC2CC2)[C@H]1O5` yielded a Ratio Ki [15] of 2.9, an Emax (Mu-type opioid receptor [1]) of 22.6% and a Ratio Ki [19] of 516.
`CN1CC[C@]23c4c5ccc(O)c4O[C@H]2[C@@H](O)C=C[C@H]3[C@H]1C5` [MORPHINE] gave an MPE (Mus musculus [23]) of 100%.
With `O=C(Cc1ccncc1)N[C@@H]1CC[C@@]2(O)[C@H]3Cc4ccc(O)c5c4[C@@]2(CCN3CC2CC2)[C@H]1O5` the Ratio Ki [15] was 10.6, the Emax (Mu-type opioid receptor [1]) was 32.8% and the Ratio Ki [19] was 1020.
Compound `N#Cc1cc(C(=O)N[C@@H]2CC[C@@]3(O)[C@H]4Cc5ccc(O)c6c5[C@@]3(CCN4CC3CC3)[C@H]2O6)ccn1` has a Ki [14] of 0.13 nM, a Ratio Ki [15] of 0.1 and an EC50 (Mu-type opioid receptor [16]) of 10 nM. For the same compound, the Emax (Mu-type opioid receptor [1]) was 43.1%, the Ki (Mu-type opioid receptor [17]) was 1.25 nM and the Ki [18] was 75.3 nM. For the same compound, the Ratio Ki [19] was 60.
For `Cc1cc(C(=O)N[C@@H]2CC[C@@]3(O)[C@H]4Cc5ccc(O)c6c5[C@@]3(CCN4CC3CC3)[C@H]2O6)ccn1`, the Ratio Ki [15] was 1.5, the Emax (Mu-type opioid receptor [1]) was 43.3% and the Ratio Ki [19] was 232.
`O=C(N[C@@H]1CC[C@@]2(O)[C@H]3Cc4ccc(O)c5c4[C@@]2(CCN3CC2CC2)[C@H]1O5)c1ccncc1Br` showed a Ratio Ki [15] of 6, an Emax (Mu-type opioid receptor [1]) of 23.2% and a Ratio Ki [19] of 285.
